Results: ChEMBL document CHEMBL1132993, “Novel benzofuran and benzothiophene biphenyls as inhibitors of protein tyrosine phosphatase 1B with antihyperglycemic properties” (J Med Chem, 2000)

How the values were obtained:
[1] = test system: Mus musculus; test: percentage decrease in plasma glucose in the ob/ob mouse model at 100 mg/kg/day administered per orally; assay type: functional; conditions: route oral
Summary of the method: (§1)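 Genetically obese C57 B1/6J ob/ob diabetic mice, four to six per group, dosed orally once daily for 4 days. Plasma glucose is expressed as percent change relative to the vehicle-treated group, with p < 0.05 versus vehicle. Changes that are not significant are generally less than -15%. Ciglitazone served as the reference standard.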

[2] = target: T1, Tyrosine-protein phosphatase non-receptor type 1 (Homo sapiens, UniProt P18031); test: In vitro inhibitory activity against human recombinant protein tyrosine phosphatase 1b (PTP1B)
T1 sequence (P18031 whole entry): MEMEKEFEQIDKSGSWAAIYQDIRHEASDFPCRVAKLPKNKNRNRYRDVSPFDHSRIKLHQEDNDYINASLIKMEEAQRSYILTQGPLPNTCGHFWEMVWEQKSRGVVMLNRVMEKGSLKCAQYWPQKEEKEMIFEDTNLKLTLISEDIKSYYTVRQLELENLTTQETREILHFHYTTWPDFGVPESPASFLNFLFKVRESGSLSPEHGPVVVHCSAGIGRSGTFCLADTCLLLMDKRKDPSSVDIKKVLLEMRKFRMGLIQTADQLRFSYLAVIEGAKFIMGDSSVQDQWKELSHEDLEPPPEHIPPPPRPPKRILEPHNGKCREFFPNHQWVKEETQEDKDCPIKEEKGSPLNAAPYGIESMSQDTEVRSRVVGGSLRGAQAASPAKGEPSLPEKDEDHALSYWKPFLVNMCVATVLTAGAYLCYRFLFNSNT
Summary of the method: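 Recombinant human PTP1B, diluted in pH 7.4 Tris-HCl/EDTA/β-mercaptoethanol buffer, preincubated 10 min at 37 °C with compound in HEPES pH 7.4. Reaction ran 30 min at 37 °C. Released phosphate was read by malachite green-ammonium molybdate at 650 nm, in quadruplicate. IC50 came from four-parameter logistic regression.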

[3] = test system: Mus musculus; test: percentage decrease in plasma glucose in the ob/ob mouse model at 25 mg/Kg/day administered per orally; assay type: functional; summary of the method: as §1

IC50 [2] [nM] | Compound | Decrease [1] [%] | Decrease [3] [%]
 | COc1ccc(-c2cc(-c3ccc(-c4c(Cc5ccccc5)sc5ccccc45)cc3)cc(Br)c2OCC(=O)O)cc1 |  | 30
920 | Oc1ccc(-c2ccc(-c3c(Cc4ccccc4)oc4ccccc34)cc2)cc1 |  | 
82 | O=C(O)CNc1cc(-c2ccc(-c3c(Cc4ccccc4)oc4ccccc34)cc2)ccc1OCCc1ccccc1 |  | 
1600 | Cc1oc(-c2ccc(C(F)(F)F)cc2)nc1-c1cccc(-c2ccc(OC(Cc3ccccc3)C(=O)O)cc2)c1 (stereo not drawn) |  | 
100 | O=C(O)COc1c(Br)cc(-c2ccc(-c3c(Cc4ccccc4)sc4ccccc34)cc2)cc1Br |  | 
1100 | CCCCc1oc2ccccc2c1C(O)c1ccc2cc(O)ccc2c1 (stereo not drawn) |  | 
590 | O=C(O)[C@H](Cc1ccccc1)Oc1ccc(-c2ccc(-c3c(Cc4ccccc4)oc4ncccc34)cc2)cc1 |  | 
 | O=C(O)[C@@H](Cc1ccccc1)Oc1ccc(-c2ccc(-c3c(Cc4ccccc4)oc4ccccc34)cc2)cc1 | 35 | 
130 | CC[C@H](Oc1c(Br)cc(-c2ccc(-c3c(Cc4ccccc4)oc4ccccc34)cc2)cc1Br)C(=O)O |  | 
54 | COC(=O)C(CCNC(=O)c1ccccc1C(=O)O)Oc1c(Br)cc(-c2ccc(-c3c(Cc4ccccc4)sc4ccccc34)cc2)cc1Br (stereo not drawn) |  | 
52 | CCOc1ccc(-c2cc(-c3ccc(-c4c(Cc5ccccc5)sc5ccccc45)cc3)ccc2OCC(=O)O)cc1 |  | 
410 | Cc1ccc2oc(Cc3ccccc3)c(-c3ccc(-c4ccc(O[C@H](Cc5ccccc5)C(=O)O)cc4)cc3)c2c1 |  | 
510 | CCCCc1oc2ccccc2c1Cc1ccc(-c2ccc(OCn3cnnn3)cc2)cc1 |  | 
53 | COc1ccc(-c2cc(-c3ccc(-c4c(Cc5ccccc5)sc5ccccc45)cc3)ccc2O[C@H](Cc2ccccc2)C(=O)O)cc1 |  | 
740 | O=C(c1ccccc1)c1oc2ccccc2c1-c1ccc(-c2ccc(O)cc2)cc1 |  | 
900 | Cc1oc(-c2ccc(C(F)(F)F)cc2)nc1-c1ccc(-c2ccc(OCn3cnnn3)cc2)cc1 |  | 
47 | COc1ccc(-c2cc(-c3ccc(-c4c(Cc5ccccc5)sc5ccccc45)cc3)cc(Br)c2OCC(=O)O)c(OC)c1 |  | 
71 | COc1cccc(-c2cc(-c3ccc(-c4c(Cc5ccccc5)sc5ccccc45)cc3)ccc2OCC(=O)O)c1OC |  | 
160 | O=C(O)c1ccccc1C(=O)Nc1cc(-c2ccc(-c3c(Cc4ccccc4)oc4ccccc34)cc2)ccc1O |  | 
 | O=C(O)[C@@H](Cc1ccccc1)Oc1ccc(-c2ccc(-c3c(Cc4ccccc4)sc4ccccc34)cc2)cc1 | 37 | 
55 | O=C(O)[C@H](Cc1ccccc1)Oc1ccc(-c2ccc(-c3c(Cc4ccccc4)oc4ccccc34)cc2)cc1C1CCCC1 |  | 
1200 | CCCCc1oc2ccccc2c1C(=O)c1ccc2c(Br)c(OC(Cc3ccccc3)C(=O)O)ccc2c1 (stereo not drawn) |  | 
1400 | CCCCc1oc2ccccc2c1Cc1ccc2c(Br)c(OCC(=O)O)ccc2c1 |  | 
 | O=C(O)C(Cc1ccccc1)Oc1ccc(-c2ccc(-c3c(Cc4ccccc4)oc4ccccc34)cc2)cc1 (stereo not drawn) | 40 | 
130 | O=C(O)[C@H](Cc1ccccc1)Oc1ccc(-c2ccc(-c3c(Cc4ccccc4)oc4ccc(F)cc34)cc2)cc1 |  | 
1300 | CCCCc1oc2ccccc2c1Cc1ccc2cc(O)ccc2c1 |  | 
340 | O=C(O)[C@H](CCN1C(=O)c2ccccc2C1=O)Oc1ccc(-c2ccc(-c3c(Cc4ccccc4)oc4ccccc34)cc2)cc1 |  | 
100 | O=C(O)COc1ccc(-c2ccc(-c3c(Cc4ccccc4)sc4ccccc34)cc2)cc1-c1ccccc1 |  | 

IC50 [2] [nM] | Compound | Decrease [1] [%] | Decrease [3] [%]
1080 | Oc1ccc(Cc2sc3ccccc3c2-c2ccc(-c3ccc(O)cc3)cc2)cc1 |  | 
170 | O=C(O)COc1ccc(-c2ccc(-c3c(Cc4ccccc4)oc4ccccc34)cc2)cc1C1CCCC1 |  | 
700 | CCCCc1sc2ccccc2c1-c1ccc(-c2ccc(O)cc2)cc1 |  | 
350 | O=C(O)[C@@H](Cc1ccccc1)Oc1ccc(-c2ccc(-c3oc4ccccc4c3Cc3ccccc3)cc2)cc1 |  | 
 | O=C(O)c1ccc(S(=O)(=O)Oc2c(Br)cc(-c3ccc(-c4c(Cc5ccccc5)sc5ccccc45)cc3)cc2Br)cc1O | 25 | 
1160 | O=C(O)[C@@H](Cc1ccccc1)Oc1ccc(-c2ccc(-c3c(Cc4nccs4)sc4ccccc34)cc2)cc1 |  | 
1300 | Cc1oc(-c2ccc(C(F)(F)F)cc2)nc1-c1ccc2c(Br)c(OCC(=O)O)ccc2c1 |  | 
220 | O=C(O)[C@H](CCc1ccccc1)Oc1ccc(-c2ccc(-c3c(Cc4ccccc4)oc4ccccc34)cc2)cc1 |  | 
520 | Oc1c(I)cc(-c2ccc(-c3c(Cc4ccccc4)sc4ccccc34)cc2)cc1I |  | 
 | COc1ccc(Cc2sc3ccccc3c2-c2ccc(-c3ccc(O[C@H](Cc4ccccc4)C(=O)O)cc3)cc2)c(OC)c1 |  | 24
380 | CCCCc1oc2ccccc2c1Cc1ccc2c(I)c(O)ccc2c1 |  | 
580 | Oc1ccc(-c2ccc(-c3c(Cc4ccc(O)cc4O)sc4ccccc34)cc2)cc1 |  | 
 | Cc1oc(-c2ccc(C(F)(F)F)cc2)nc1-c1ccc(-c2ccc(OC(Cc3ccccc3)C(=O)O)cc2)cc1 (stereo not drawn) |  | 27
120 | O=C(O)[C@@H](Cc1ccccc1)Oc1ccc(-c2ccc(-c3c(Cc4ccc(F)cc4)sc4ccccc34)cc2)cc1 |  | 
170 | O=C(O)CCCOc1ccc(-c2ccc(-c3c(Cc4ccccc4)sc4ccccc34)cc2)cc1Br |  | 
52 | O=C(O)[C@@H](Cc1ccccc1)Oc1ccc(-c2ccc(-c3c(Cc4ccccc4)sc4ccccc34)cc2)cc1-c1ccc(Cl)cc1 |  | 
180 | O=C(O)c1ccccc1C(=O)NCCC(Oc1c(Br)cc(-c2ccc(-c3c(Cc4ccccc4)sc4ccccc34)cc2)cc1Br)C(=O)O (stereo not drawn) |  | 
320 | CCCCc1oc2ccccc2c1Cc1ccc2c(I)c(OC(Cc3ccccc3)C(=O)O)ccc2c1 (stereo not drawn) |  | 
 | CCCCc1oc2ccccc2c1Cc1ccc2c(Br)c(OC(Cc3ccccc3)C(=O)O)ccc2c1 (stereo not drawn) | 26 | 
44 | O=C(O)C(CCN1C(=O)c2ccccc2C1=O)Oc1c(Br)cc(-c2ccc(-c3c(Cc4ccccc4)sc4ccccc34)cc2)cc1Br (stereo not drawn) |  | 
 | CCCCc1oc2ccccc2c1-c1ccc(-c2ccc(OC(Cc3ccccc3)C(=O)O)cc2)cc1 (stereo not drawn) | 34 | 
1160 | CC(=O)Oc1cc(S(=O)(=O)Oc2ccc(-c3ccc(-c4coc5ccccc45)cc3)cc2)ccc1C(=O)O |  | 
700 | CCCCc1oc2ccccc2c1Cc1ccc2c(Br)c(OCn3cnnn3)ccc2c1 |  | 
 | O=C(O)c1ccc(S(=O)(=O)Oc2ccc(-c3ccc(-c4c(Cc5ccccc5)oc5ccccc45)cc3)cc2)cc1O |  | 18
360 | O=C(O)c1ccc(COc2ccc(-c3ccc(-c4c(Cc5ccccc5)oc5ccccc45)cc3)cc2)cc1 |  | 
28 | O=C(O)c1ccc(S(=O)(=O)Oc2ccc(-c3ccc(-c4c(Cc5ccccc5)oc5ccccc45)cc3)cc2C2CCCC2)cc1O |  | 
 | COc1ccc(-c2cc(-c3ccc(-c4c(Cc5ccccc5)sc5ccccc45)cc3)cc(-c3ccc(OC)cc3)c2OCC(=O)O)cc1 |  | 26

Compound | IC50 [2] [nM] | Decrease [1] [%] | Decrease [3] [%]
CCCCc1oc2ccccc2c1C(=O)c1ccc2c(Br)c(OCn3cnnn3)ccc2c1 | 1100 | 25 | 
O=C(O)CCNc1cc(-c2ccc(-c3c(Cc4ccccc4)oc4ccccc34)cc2)ccc1OCCc1ccccc1 | 140 |  | 17
CCCCc1sc2ccccc2c1-c1ccc(-c2ccc(O[C@H](Cc3ccccc3)C(=O)O)cc2)cc1 | 170 | 27 | 
CCCCc1sc2ccccc2c1-c1ccc(-c2ccc(O[C@@H](C(=O)O)c3ccccc3)cc2)cc1 | 110 | 28 | 
